Key:
Conditions in all cases: in vivo
Rattus norvegicus [1] = species: Rattus norvegicus; assay: Biodistribution of Gd-LDTA (conjugated with mannose BSA) protein using [111In]- in mature female Sprague-Dawley rat colon after injecting for 4 hour.; assay type: ADME, organism-based
In short: (§1)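 Conjugate of SCN-LDTPA with BSA, mannosylated BSA or galactosylated BSA (10 equiv chelate, pH 9 bicine, RT 24 h; FPLC-purified) was labelled with 340 μCi 111In acetate at pH 5.5 for 45 min. It was then gel-filtered (Biospin-6) and checked for purity by FPLC. Mature female Sprague-Dawley rats received 19 μg of conjugate. Four rats per time point (1, 4, 24, 48 h) were killed; blood, liver, bone, kidney and colon were taken and %ID/organ was calculated.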

Rattus norvegicus [2] = species: Rattus norvegicus; assay: Biodistribution of Gd-LDTA (conjugated with mannose BSA) protein using [111In]- in mature female Sprague-Dawley rat colon after injecting for 48 hour.; assay type: ADME, organism-based
Rattus norvegicus [3] = species: Rattus norvegicus; assay: Biodistribution of Gd-LDTA (conjugated with mannose BSA) protein using [111In]- in mature female Sprague-Dawley rat kidney after injecting for 4 hour.; assay type: ADME, organism-based
Rattus norvegicus [4] = species: Rattus norvegicus; assay: Biodistribution of Gd-LDTA (conjugated with mannose BSA) protein using [111In]- in mature female Sprague-Dawley rat kidney after injecting for 48 hour.; assay type: ADME, organism-based
Rattus norvegicus [5] = species: Rattus norvegicus; assay: Biodistribution of Gd-LDTA (conjugated with mannose BSA) protein using [111In]- in mature female Sprague-Dawley rat liver after injecting for 48 hour.; assay type: ADME, organism-based
Rattus norvegicus [6] = species: Rattus norvegicus; assay: Biodistribution of In-LDTA (conjugated with BSA) protein using [111In]- in mature female Sprague-Dawley rat colon after injecting for 24 hour.; assay type: ADME, organism-based
In short: (§2)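 SCN-LDTPA was coupled (pH 9 bicine, 24 h, RT) to BSA, mannosylated BSA or galactosylated BSA and FPLC-purified. The conjugate (400 μg) was labeled with 340 μCi 111In acetate at pH 5.5 for 45 min and gel-filtered. Mature female Sprague-Dawley rats received 19 μg of conjugate; four rats per time point. Blood, liver, bone, kidney and colon were taken and reported as %ID/organ.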

Rattus norvegicus [7] = species: Rattus norvegicus; assay: Biodistribution of In-LDTA (conjugated with galactose BSA)protein using [111In]- in mature female Sprague-Dawley rat blood after injecting for 48 hour.; assay type: ADME, organism-based; in short: as §2
Rattus norvegicus [8] = species: Rattus norvegicus; assay: Biodistribution of In-LDTA (conjugated with galactose BSA)protein using [111In]- in mature female Sprague-Dawley rat bone after injecting for 1 hour.; assay type: ADME, organism-based, Bone element; in short: as §2
Rattus norvegicus [9] = species: Rattus norvegicus; assay: Biodistribution of In-LDTA (conjugated with galactose BSA)protein using [111In]- in mature female Sprague-Dawley rat colon after injecting for 4 hour.; assay type: ADME, organism-based; in short: as §2
Rattus norvegicus [10] = species: Rattus norvegicus; assay: Biodistribution of In-LDTA (conjugated with BSA)protein using [111In]- in mature female Sprague-Dawley rat colon after injecting for 24 hour.; assay type: ADME, organism-based; in short: as §2
Rattus norvegicus [11] = species: Rattus norvegicus; assay: Biodistribution of In-LDTA (conjugated with mannoseBSA) protein using [111In]- in mature female Sprague-Dawley rat liver after injecting for 4 hour.; assay type: ADME, organism-based; in short: as §2
Rattus norvegicus [12] = species: Rattus norvegicus; assay: Biodistribution of In-LDTA protein using [111In]- in mature female Sprague-Dawley rat blood after injecting for 1 hour.; assay type: ADME, organism-based; in short: as §2
Rattus norvegicus [13] = species: Rattus norvegicus; assay: Biodistribution of Gd-LDTA (conjugated with mannose BSA) protein using [111In]- in mature female Sprague-Dawley rat liver after injecting for 96 hour.; assay type: ADME, organism-based
Rattus norvegicus [14] = species: Rattus norvegicus; assay: Biodistribution of Gd-LDTA (conjugated with mannose BSA) protein using [111In]- in mature female Sprague-Dawley rat liver after injecting for 1 hour.; assay type: ADME, organism-based
Rattus norvegicus [15] = species: Rattus norvegicus; assay: Biodistribution of In-LDTA (conjugated with BSA) protein using [111In]- in mature female Sprague-Dawley rat blood after injecting for 48 hour.; assay type: ADME, organism-based; in short: as §2
Rattus norvegicus [16] = species: Rattus norvegicus; assay: Biodistribution of In-LDTA (conjugated with mannoseBSA) protein using [111In]- in mature female Sprague-Dawley rat kidney after injecting for 4 hour.; assay type: ADME, organism-based; in short: as §2
Rattus norvegicus [17] = species: Rattus norvegicus; assay: Biodistribution of In-LDTA (conjugated with mannoseBSA) protein using [111In]- in mature female Sprague-Dawley rat kidney after injecting for 48 hour.; assay type: ADME, organism-based; in short: as §2
Rattus norvegicus [18] = species: Rattus norvegicus; assay: Biodistribution of In-LDTA (conjugated with mannoseBSA) protein using [111In]- in mature female Sprague-Dawley rat kidney after injecting for 1 hour.; assay type: ADME, organism-based; in short: as §2
Rattus norvegicus [19] = species: Rattus norvegicus; assay: Biodistribution of In-LDTA (conjugated with mannoseBSA) protein using [111In]- in mature female Sprague-Dawley rat liver after injecting for 24 hour.; assay type: ADME, organism-based; in short: as §2
Rattus norvegicus [20] = species: Rattus norvegicus; assay: Biodistribution of Gd-LDTA (conjugated with galactose BSA) protein using [111In]- in mature female Sprague-Dawley rat blood after injecting for 1 hour.; assay type: ADME, organism-based; in short: as §1
Rattus norvegicus [21] = species: Rattus norvegicus; assay: Biodistribution of Gd-DTA (conjugated with BSA)protein using [111In]- in mature female Sprague-Dawley rat liver after injecting for 48 hour.; assay type: ADME, organism-based; in short: as §1
Rattus norvegicus [22] = species: Rattus norvegicus; assay: Biodistribution of Gd-DTA (conjugated with BSA)protein using [111In]- in mature female Sprague-Dawley rat blood after injecting for 1 hour.; assay type: ADME, organism-based; in short: as §1
Rattus norvegicus [23] = species: Rattus norvegicus; assay: Biodistribution of Gd-DTA (conjugated with BSA)protein using [111In]- in mature female Sprague-Dawley rat blood after injecting for 48 hour.; assay type: ADME, organism-based; in short: as §1
Rattus norvegicus [24] = species: Rattus norvegicus; assay: Biodistribution of Gd-DTA (conjugated with BSA)protein using [111In]- in mature female Sprague-Dawley rat blood after injecting for 96 hour.; assay type: ADME, organism-based
Rattus norvegicus [25] = species: Rattus norvegicus; assay: Biodistribution of Gd-LDTA (conjugated with galactose BSA) protein using [111In]- in mature female Sprague-Dawley rat blood after injecting for 24 hour.; assay type: ADME, organism-based; in short: as §1
Rattus norvegicus [26] = species: Rattus norvegicus; assay: Biodistribution of Gd-LDTA (conjugated with galactose BSA) protein using [111In]- in mature female Sprague-Dawley rat bone marrow after injecting for 4 hour.; assay type: ADME, organism-based
Rattus norvegicus [27] = species: Rattus norvegicus; assay: Biodistribution of Gd-LDTA (conjugated with galactose BSA) protein using [111In]- in mature female Sprague-Dawley rat colon after injecting for 48 hour.; assay type: ADME, organism-based; in short: as §1
Rattus norvegicus [28] = species: Rattus norvegicus; assay: Biodistribution of Gd-LDTA (conjugated with galactose BSA) protein using [111In]- in mature female Sprague-Dawley rat kidney after injecting for 4 hour.; assay type: ADME, organism-based; in short: as §1
Rattus norvegicus [29] = species: Rattus norvegicus; assay: Biodistribution of Gd-LDTA (conjugated with galactose BSA) protein using [111In]- in mature female Sprague-Dawley rat kidney after injecting for 96 hour.; assay type: ADME, organism-based
Rattus norvegicus [30] = species: Rattus norvegicus; assay: Biodistribution of Gd-LDTA (conjugated with galactose BSA) protein using [111In]- in mature female Sprague-Dawley rat liver after injecting for 4 hour.; assay type: ADME, organism-based; in short: as §1
Rattus norvegicus [31] = species: Rattus norvegicus; assay: Biodistribution of Gd-LDTA (conjugated with mannose BSA) protein using [111In]- in mature female Sprague-Dawley rat blood after injecting for 24 hour.; assay type: ADME, organism-based; in short: as §1
Rattus norvegicus [32] = species: Rattus norvegicus; assay: Biodistribution of Gd-LDTA (conjugated with galactose BSA) protein using [111In]- in mature female Sprague-Dawley rat bone after injecting for 48 hour.; assay type: ADME, organism-based, Bone element; in short: as §1
Rattus norvegicus [33] = species: Rattus norvegicus; assay: Biodistribution of In-LDTA (conjugated with galactose BSA)protein using [111In]- in mature female Sprague-Dawley rat kidney after injecting for 48 hour.; assay type: ADME, organism-based; in short: as §2
Rattus norvegicus [34] = species: Rattus norvegicus; assay: Biodistribution of Gd-DTA (conjugated with BSA)protein using [153Gd]- in mature female Sprague-Dawley rat bone after injecting for 48 hour.
Rattus norvegicus [35] = species: Rattus norvegicus; assay: Biodistribution of Gd-DTA (conjugated with BSA)protein using [153Gd]- in mature female Sprague-Dawley rat bone marrow after injecting for 4 hour.
Rattus norvegicus [36] = species: Rattus norvegicus; assay: Biodistribution of Gd-DTA (conjugated with BSA)protein using [153Gd]- in mature female Sprague-Dawley rat bone marrow after injecting for 48 hour.

ID/organ (Rattus norvegicus [1]): 0.327%
ID/organ (Rattus norvegicus [2]): 0.21%
ID/organ (Rattus norvegicus [3]): 0.542%
ID/organ (Rattus norvegicus [4]): 0.379%
ID/organ (Rattus norvegicus [5]): 35%
ID/organ (Rattus norvegicus [6]): 2.87%
ID/organ (Rattus norvegicus [7]): 0.0267%
ID/organ (Rattus norvegicus [8]): 0.227%
ID/organ (Rattus norvegicus [9]): 4.8%
ID/organ (Rattus norvegicus [10]): 9.4%
ID/organ (Rattus norvegicus [11]): 87.6%
ID/organ (Rattus norvegicus [12]): 61.3%
ID/organ (Rattus norvegicus [13]): 24.4%
ID/organ (Rattus norvegicus [14]): 70.2%
ID/organ (Rattus norvegicus [15]): 3.33%
ID/organ (Rattus norvegicus [16]): 0.244%
ID/organ (Rattus norvegicus [17]): 0.465%
ID/organ (Rattus norvegicus [18]): 0.144%
ID/organ (Rattus norvegicus [19]): 75.2%
ID/organ (Rattus norvegicus [20]): 0.207%
ID/organ (Rattus norvegicus [21]): 17.4%
ID/organ (Rattus norvegicus [22]): 83.4%
ID/organ (Rattus norvegicus [23]): 3.37%
ID/organ (Rattus norvegicus [24]): 0.418%
ID/organ (Rattus norvegicus [25]): 0.02%
ID/organ (Rattus norvegicus [26]): 0.109%
ID/organ (Rattus norvegicus [27]): 35.3%
ID/organ (Rattus norvegicus [28]): 0.105%
ID/organ (Rattus norvegicus [29]): 0.193%
ID/organ (Rattus norvegicus [30]): 86.1%
ID/organ (Rattus norvegicus [31]): 0.063%
ID/organ (Rattus norvegicus [32]): 8.7%
ID/organ (Rattus norvegicus [33]): 0.14%
ID/organ (Rattus norvegicus [34]): 35.9%
ID/organ (Rattus norvegicus [35]): 1.75%
ID/organ (Rattus norvegicus [36]): 2.46%
SMILES: Nc1ccc(CC(C(=O)O)N(CCN(CC(=O)O)CC(=O)O)CCN(CC(=O)O)CC(=O)O)cc1 (stereo unspecified)

Source: ChEMBL document CHEMBL1129260, “Evaluation of the stability and animal biodistribution of gadolinium (III) benzylamine-derivatized diethylenetriaminepentaacetic acid” (J Med Chem, 1996)
